Experimental data from different studies.
Each line is one published result; the experiments were not run side by side.
KIT: Mast/stem cell growth factor receptor Kit (KIT, Homo sapiens, UniProt P10721)
KIT T670I/V559D: Mast/stem cell growth factor receptor Kit (KIT, Homo sapiens, UniProt P10721, T670I/V559D)
KIT V559D: Mast/stem cell growth factor receptor Kit (KIT, Homo sapiens, UniProt P10721, V559D)
KIT D816V: Mast/stem cell growth factor receptor Kit (KIT, Homo sapiens, UniProt P10721, D816V)
KIT V559D/V654A: Mast/stem cell growth factor receptor Kit (KIT, Homo sapiens, UniProt P10721, V559D/V654A)
KIT D816H: Mast/stem cell growth factor receptor Kit (KIT, Homo sapiens, UniProt P10721, D816H)

N[C@H]1CCN(c2nccc(-c3cnn4ncccc34)n2)C1  remaining binding (Mast/stem cell growth factor receptor Kit (KIT, Homo sapiens, UniProt P10721, L576P); binding; 1 µM): 86%
Cc1cnc(Nc2ccc(C(=O)N3CCC(N4CCCC4)CC3)cc2)nc1-c1cc2ccccc2s1  remaining binding (KIT; binding; competition with immobilised ligand; 1 µM): 4.5%
COc1cnc(Nc2cccc(S(N)(=O)=O)c2)nc1N1CCN(c2ccccc2)CC1  remaining binding (KIT T670I/V559D; binding; competition with immobilised ligand; 1 µM): 97%
CNC(=O)Nc1ccc2c(c1)[C@@]1(CC2)OC(=O)N(CC(=O)N(Cc2ccc(F)cc2)[C@@H](C)C(F)(F)F)C1=O  remaining binding (KIT V559D; cell-free assay; competition with immobilised ligand; 1 µM): 100%
c1cncc(-c2cccc(Nc3nccc(NC4CCCCC4)n3)c2)c1  remaining binding (KIT V559D; binding; competition with immobilised ligand; 10 µM): 1.2%
c1cnn2ncc(-c3ccnc(N4CCC45COC5)n3)c2c1  remaining binding (KIT D816V; binding; 1 µM): 93%
C[C@H](c1ccnc(Nc2nc3ccc(-c4cc(N(C)C)ncn4)cc3[nH]2)c1)N1CCN(C(=O)CC(F)(F)F)CC1  remaining binding (KIT V559D/V654A; cell-free assay; competition with immobilised ligand; 0.1 µM): 100%
O=C(c1ccc(Nc2nccc(-c3cc4ccccc4s3)n2)cc1)N1CCC(N2CCCC2)CC1  remaining binding (KIT V559D/V654A; binding; competition with immobilised ligand; 1 µM): 63%
O=C(NCC1CCOCC1)c1n[nH]cc1NC(=O)c1c(F)cccc1F  remaining binding (KIT V559D/V654A; binding; competition with immobilised ligand; 1 µM): 90%
Nc1ncc2c(n1)-c1c([nH]c3ccc(C#CC4CC4)cc13)CCCC2  remaining binding (Mast/stem cell growth factor receptor Kit, autoinhibited (KIT, Homo sapiens, UniProt P10721); binding; competition with immobilised ligand; 1 µM): 86%
C[C@@H](c1ccc(-n2cnc3c(N)ncnc32)cc1)N1CCc2nn(C)c(Cc3ccccc3)c2C1=O  remaining binding (KIT; binding; competition with immobilised ligand; 0.1 µM): 38%
O=C(c1ccc(Nc2ncc(Cl)c(-c3cc4ccccc4s3)n2)cc1)N1CCC(N2CCCC2)CC1  remaining binding (KIT D816H; binding; competition with immobilised ligand; 1 µM): 22%
O=c1nc(-c2ccccn2)sc2ccccc12  remaining binding (KIT D816H; binding; competition with immobilised ligand; 1 µM): 92%
CC1CCCN1c1nccc(-c2cnn3ncccc23)n1 (stereo not drawn)  remaining binding (KIT T670I/V559D; binding; 1 µM): 100%
O=C(NCCCN1CCOCC1)c1ccc(Nc2nccc(-c3cc4ccccc4s3)n2)cc1  remaining binding (KIT D816V; binding; competition with immobilised ligand; 1 µM): 16%
CN([C@@H]1CCc2c(CC(=O)O)c3ccccc3n2C1)S(=O)(=O)c1ccc(F)cc1  remaining binding (KIT T670I/V559D; cell-free assay; competition with immobilised ligand; 1 µM): 100%
C[C@@H]1CCN(c2nccc(-c3cnn4ncccc34)n2)C1  remaining binding (Mast/stem cell growth factor receptor Kit (KIT, Homo sapiens, UniProt P10721, A829P); binding; 1 µM): 85%
C[C@@]1(Cc2ccc(C#N)cc2)C(=O)N(c2cc(Cl)cc(Cl)c2)c2ncc(C(=O)NC3(c4nc(C5CCC5)no4)CC3)n21  remaining binding (KIT D816V; cell-free assay; competition with immobilised ligand; 1 µM): 100%
F[C@@H]1CCN(c2nccc(-c3cnn4ncccc34)n2)C1  remaining binding (KIT V559D/V654A; binding; 1 µM): 74%
COc1ccc2c(c1)O[C@H](c1ccc(OC)c(OC)c1)C[C@@H]2NC(=O)C1(c2ccc3c(c2)OC(F)(F)O3)CC1  remaining binding (KIT; cell-free assay; competition with immobilised ligand; 1 µM): 100%
CN(C)c1ncc(F)c(-c2cnn3ncccc23)n1  remaining binding (KIT D816V; binding; 1 µM): 91%
